Assay results reported in ChEMBL document CHEMBL3797200, “Mohangic Acids A-E, p-Aminoacetophenonic Acids from a Marine-Mudflat-Derived Streptomyces sp” (J Nat Prod, 2016).
Active and inactive are the calls of the source. The rule behind the calls is not given here.

Columns and labels:
[1] = system: A549; assay: Cytotoxicity against human A549 cells after 72 hrs by SRB assay; format: functional, cell-based; settings: A549, 72 h
[2] = species: Mus musculus; assay: Induction of Quinone reductase activity in mouse Hepa1c1c7 cells at 20 uM after 24 hrs by MTT assay relative to control; format: cell-based
Summary of the method: (§1)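 Hepa-1c1c7 murine hepatoma cells plated at 20 000 cells/mL, grown 24 h (37 °C, 5% CO2), then compound-treated 24 h; vehicle 0.1% DMSO, β-naphthoflavone 2 μM positive control. Lysis in Tris/NaCl/MgCl2/0.5% NP-40, then FAD, G6P/G6PDH, NADP, MTT, menadione mix, 10 min; MTT reduction at 610 nm, crystal violet protein on parallel plates; SA = (MTTabs/CVabs)×3345, nmol/min/mg; mean ± SD of four determinations.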

[3] = system: Aspergillus fumigatus; assay: Antifungal activity against Aspergillus fumigatus; format: functional
[4] = system: Candida albicans; assay: Antifungal activity against Candida albicans; format: functional
[5] = system: Escherichia coli; assay: Antibacterial activity against Escherichia coli; format: functional
[6] = system: Proteus hauseri; assay: Antibacterial activity against Proteus hauseri; format: functional
[7] = system: Salmonella enterica; assay: Antibacterial activity against Salmonella enterica; format: functional
[8] = system: Kocuria rhizophila; assay: Antibacterial activity against Kocuria rhizophila; format: functional
[9] = system: Bacillus subtilis; assay: Antibacterial activity against Bacillus subtilis; format: functional
[10] = system: Staphylococcus aureus; assay: Antibacterial activity against Staphylococcus aureus; format: functional
[11] = Cytotoxicity against human SKHEP1 cells after 72 hrs by SRB assay; format: functional, cell-based; settings: SK-HEP1, 72 h
[12] = system: MDA-MB-231; assay: Cytotoxicity against human MDA-MB-231 cells after 72 hrs by SRB assay; format: functional, cell-based; settings: MDA-MB-231, 72 h
[13] = system: K562; assay: Cytotoxicity against human K562 cells after 72 hrs by SRB assay; format: functional, cell-based; settings: K562, 72 h
[14] = Cytotoxicity against human SNU638 cells after 72 hrs by SRB assay; format: functional, cell-based; settings: SNU-638, 72 h
[15] = Cytotoxicity against human HCT116 cells after 72 hrs by SRB assay; format: functional, cell-based; settings: HCT-116, 72 h
[16] = species: Mus musculus; assay: Induction of Quinone reductase activity in mouse Hepa1c1c7 cells at 5 uM after 24 hrs by MTT assay relative to control; format: cell-based; summary of the method: as §1
[17] = species: Mus musculus; assay: Induction of Quinone reductase activity in mouse Hepa1c1c7 cells at 10 uM after 24 hrs by MTT assay relative to control; format: cell-based; summary of the method: as §1
[18] = species: Mus musculus; assay: Induction of Quinone reductase activity in mouse Hepa1c1c7 cells at 30 uM after 24 hrs by MTT assay relative to control; format: cell-based; summary of the method: as §1
[19] = Cytotoxicity against mouse Hepa1c1c7 cells; format: cell-based
[20] = species: Mus musculus; assay: Induction of Quinone reductase activity in mouse Hepa1c1c7 cells at 2 uM after 24 hrs by MTT assay relative to control; format: cell-based; summary of the method: as §1
[21] = species: Mus musculus; assay: Induction of Quinone reductase activity in mouse Hepa1c1c7 cells after 24 hrs by MTT assay; format: cell-based; summary of the method: as §1

MIC [3] [µM]	MIC [4] [µM]	MIC [5] [µM]	MIC [6] [µM]	MIC [7] [µM]	MIC [8] [µM]	MIC [9] [µM]	MIC [10] [µM]	SMILES	IC50 [1] [µM]	Activity [2]	IC50 [11] [µM]	IC50 [12] [µM]	IC50 [13] [µM]	IC50 [14] [µM]	IC50 [15] [µM]	further results
> 128	> 128	> 128	> 128	> 128	> 128	> 128	> 128	CC(=O)Nc1ccc([C@H](O)C[C@@H](O)[C@H](C)C[C@@H](C)[C@H](O)[C@H](C)/C=C/C=C/C=C/[C@H](O)CC(=O)O)cc1	> 10	inactive	> 10	> 10	> 10	> 10	> 10	
> 128	> 128	> 128	> 128	> 128	> 128	> 128	> 128	CNc1ccc(C(=O)C[C@@H](O)[C@H](C)C[C@@H](C)[C@H](O)[C@H](C)/C=C/C=C/C=C/[C@H](O)CC(=O)O)cc1	> 10	inactive	> 10	> 10	> 10	> 10	> 10	
> 128	> 128	> 128	> 128	> 128	> 128	> 128	> 128	C[C@H](/C=C/C=C/C=C/[C@H](O)CC(=O)O)[C@@H](O)[C@H](C)C[C@@H](C)[C@H](O)CC(=O)c1ccc(N)cc1	> 10	inactive	> 10	> 10	> 10	> 10	> 10	
> 128	> 128	> 128	> 128	> 128	> 128	> 128	> 128	CC(=O)Nc1ccc(C(=O)C[C@@H](O)[C@H](C)C[C@@H](C)[C@H](O)[C@H](C)/C=C/C=C/C=C/[C@H](O)CC(=O)O)cc1	> 10	inactive	> 10	> 10	> 10	> 10	> 10	
> 128	> 128	> 128	> 128	> 128	> 128	> 128	> 128	C[C@H](/C=C/C=C/C=C/[C@H](O)CC(=O)O)[C@@H](O)[C@H](C)C[C@@H](C)[C@H](O)CC(=O)c1ccc(N[C@@H]2O[C@H](CO)[C@@H](O)[C@H](O)[C@H]2O)cc1	> 10		> 10	> 10	> 10	> 10	> 10	fold change (FC) [16]: 1.5; fold change (FC) [17]: 1.8; fold change (FC) [18]: 2.2; Activity [19]: Non-toxic; fold change (FC) [20]: 1.3; Activity [21]: Dose-dependent effect; fold change (FC) [2]: 2.1
